# Experimental data from PMC5889851 (ACS chemical biology, 2018).
# What was measured:
# [1] = system: HEK293 cells overexpressing SIRT2; assay: Cellular NAD+ measurement; type: cell-based, human; settings: 40 nM, 6 h, vs control cells
# How it was run: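 SIRT2-overexpressing HEK293 cells got 0 or 40 nM NAMPT inhibitor for 6 h, then were harvested, rinsed and resuspended in fresh medium. Pellets were extracted with ice-cold 7% perchloric acid through three vortex (30 s) and ice sonication (5 min) cycles. Extracts were centrifuged 3 min at RT, and supernatant was neutralised to pH 7 with NaOH and phosphate buffer. NAD⁺ was quantified by cycling assay.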
# HEK293 cells = assay: Viability testing using trypan blue; type: cell-based, human; settings: 40 nM, 6 h
# How it was run: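 HEK293 cells received 0 or 40 nM NAMPT inhibitor for 6 h, then were harvested, rinsed and resuspended in fresh medium. An aliquot of the suspension was scored for viability by trypan blue exclusion.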
# [2] = biological target: T1, SIRT2 in SIRT2 overexpressing HEK293 cells (Homo sapiens, UniProt Q8IXJ6); assay: In situ labeling of SIRT2 with activity-based probe; type: cell-based; settings: cells treated with FK866 6 h, then 10 μM probe 1; compared to control cells
# T1 sequence (Q8IXJ6 1-389): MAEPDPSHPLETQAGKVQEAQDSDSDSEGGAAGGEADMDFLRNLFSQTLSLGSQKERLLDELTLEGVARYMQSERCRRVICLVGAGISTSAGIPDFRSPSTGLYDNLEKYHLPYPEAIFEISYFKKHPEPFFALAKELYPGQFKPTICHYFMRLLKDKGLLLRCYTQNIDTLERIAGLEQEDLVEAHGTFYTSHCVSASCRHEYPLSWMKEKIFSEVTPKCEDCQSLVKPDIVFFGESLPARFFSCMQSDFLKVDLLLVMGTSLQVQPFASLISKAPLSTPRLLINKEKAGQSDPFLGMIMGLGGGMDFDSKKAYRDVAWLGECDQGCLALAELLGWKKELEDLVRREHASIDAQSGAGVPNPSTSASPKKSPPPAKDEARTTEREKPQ
# How it was run: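 SIRT2-overexpressing HEK293 cells were treated with or without NAMPT inhibitor for 6 h, rinsed three times, and given fresh medium with 10 μM probe. Live cells were irradiated at 365 nm on ice for 1 h, then harvested and lysed. Lysate was click-conjugated to azide-fluor 545, resolved by SDS-PAGE and scanned for fluorescence. SIRT2 protein level was checked by Western blot.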
smiles,measurement,setting,value
O=C(/C=C/c1cccnc1)NCCCCC1CCN(C(=O)c2ccccc2)CC1 [FK866],NAD+ depletion,[1],60%
same,loss of viability,HEK293 cells,negligible loss of viability
same,in situ labeling intensity of SIRT2 by probe 1,[2],decreased labeling intensity
